The source of these data is ChEMBL document CHEMBL4311947, “Discovery of Novel Naphthylphenylketone and Naphthylphenylamine Derivatives as Cell Division Cycle 25B (CDC25B) Phosphatase Inhibitors: Design, Synthesis, Inhibition Mechanism, and in Vitro Efficacy against Melanoma Cell Lines” (J Med Chem, 2019).

Assay [1] deals with A2058. Put plainly: Cytotoxicity against human A2058 cells at 5 uM after 48 hrs by MTT assay. It counts as functional, cell-based. The gist of the method: (§1)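 Cells seeded at 4×10^4/well, treated 24 h after plating with inhibitor or 0.5% (v/v) DMSO vehicle for 24, 48 or 72 h. MTT added, 3 h at 37°C under 5% CO2, formazan solubilised, absorbance at 570 nm. Viability in arbitrary units, mean ± SE of at least three independent experiments versus control. Cells grown in DMEM/10% FBS at 37°C, 5% CO2; BJ-5ta cultured in 4:1 DMEM/Medium 199 with hygromycin B.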

The test system of assay [2] is A2058. Put plainly: Induction of cell cycle arrest in human A2058 cells assessed as increase in accumulation at G2/M phase at 10 uM after 16 hrs by propidium iodide staining based flow cytometric method. It counts as functional. In outline: (§2)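 Seeded at 3×10^5 cells/well for 24 h at 37°C, then exposed to 10 µM inhibitor or 0.5% (v/v) DMSO for 8 or 16 h. Trypsin-harvested, fixed in cold 70% ethanol at -20°C for 1 h, stained 30 min at 4°C with 50 µg/mL PI in non-lysis solution. Phase distribution (sub-G1, G0/G1, S, G2/M) read by FACScan; triplicate experiments, mean ± SE.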

Assay [3] relates to A2058. Put plainly: Cytotoxicity against human A2058 cells at 2.5 uM after 72 hrs by MTT assay. It is filed as functional, cell-based. The gist of the method:
as §1
(In general: Tetrazolium assays rely on reduction of a dye to a coloured formazan, in cell work by metabolically active cells.)

For assay [4], the target named is T1, M-phase inducer phosphatase 2 (Homo sapiens, UniProt P30305).
T1 sequence (P30305 whole entry): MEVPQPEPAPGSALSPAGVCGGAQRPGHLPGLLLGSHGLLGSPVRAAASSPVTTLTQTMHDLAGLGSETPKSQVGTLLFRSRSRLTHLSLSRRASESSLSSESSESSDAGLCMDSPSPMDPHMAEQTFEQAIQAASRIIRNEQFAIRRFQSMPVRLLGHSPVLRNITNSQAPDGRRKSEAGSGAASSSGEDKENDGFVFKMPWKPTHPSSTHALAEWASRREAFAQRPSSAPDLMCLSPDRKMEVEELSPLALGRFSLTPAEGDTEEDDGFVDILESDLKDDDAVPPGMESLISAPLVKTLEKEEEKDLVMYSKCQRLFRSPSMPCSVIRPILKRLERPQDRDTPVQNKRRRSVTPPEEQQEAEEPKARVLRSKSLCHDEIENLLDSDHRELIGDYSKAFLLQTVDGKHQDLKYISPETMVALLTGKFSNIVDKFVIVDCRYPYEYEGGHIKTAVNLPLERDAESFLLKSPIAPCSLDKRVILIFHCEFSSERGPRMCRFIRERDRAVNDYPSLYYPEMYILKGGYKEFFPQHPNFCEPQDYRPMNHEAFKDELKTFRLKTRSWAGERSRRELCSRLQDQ
Kind of assay: Uncompetitive inhibition of N-terminal His6-tagged human CDC25B (377 to 550 residues) expressed in Escherichia coli BL21(DE3) cells using OMFP as substrate by double reciprocal Lineweaver-Burk plot analysis. The gist of the method: (§3)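 Recombinant CDC25 form (15–25 nM) in 20 mM Tris-HCl pH 7.8, 0.5 mM TCEP, 1% (v/v) DMSO, with or without inhibitor. Reaction started with 0.5–25 µM OMFP; O-methylfluorescein formation followed continuously at 30°C (ex 485/em 530 nm). Initial rates (AU/min) analysed in Lineweaver-Burk plots for Vmax, KM and mechanism; Ki averaged from at least three independent experiments, only roughly estimated for mixed inhibition.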

Assay [5] relates to A2058. Put plainly: Induction of cell cycle arrest in human A2058 cells assessed as increase in accumulation at subG1 phase at 10 uM after 16 hrs by propidium iodide staining based flow cytometric method. It is filed as functional. The gist of the method:
as §2
Background: In flow cytometry, cells or beads pass a laser one at a time.

Assay [6] addresses T2, M-phase inducer phosphatase 2 (Homo sapiens) (UniProt P30305).
T2 sequence (whole entry): T1 sequence (P30305 whole entry)
Put plainly: Inhibition of N-terminal His6-tagged human CDC25B (377 to 550 residues) expressed in Escherichia coli BL21(DE3) cells at 10 uM by spectrofluorimetric analysis.

For assay [7], the system named is A2058. Kind of assay: Cytotoxicity against human A2058 cells at 50 uM after 24 hrs by MTT assay. It counts as functional, cell-based. The gist of the method:
as §1

Assay [8] addresses T3, M-phase inducer phosphatase 1 (Homo sapiens, UniProt P30304).
T3 sequence (P30304 whole entry): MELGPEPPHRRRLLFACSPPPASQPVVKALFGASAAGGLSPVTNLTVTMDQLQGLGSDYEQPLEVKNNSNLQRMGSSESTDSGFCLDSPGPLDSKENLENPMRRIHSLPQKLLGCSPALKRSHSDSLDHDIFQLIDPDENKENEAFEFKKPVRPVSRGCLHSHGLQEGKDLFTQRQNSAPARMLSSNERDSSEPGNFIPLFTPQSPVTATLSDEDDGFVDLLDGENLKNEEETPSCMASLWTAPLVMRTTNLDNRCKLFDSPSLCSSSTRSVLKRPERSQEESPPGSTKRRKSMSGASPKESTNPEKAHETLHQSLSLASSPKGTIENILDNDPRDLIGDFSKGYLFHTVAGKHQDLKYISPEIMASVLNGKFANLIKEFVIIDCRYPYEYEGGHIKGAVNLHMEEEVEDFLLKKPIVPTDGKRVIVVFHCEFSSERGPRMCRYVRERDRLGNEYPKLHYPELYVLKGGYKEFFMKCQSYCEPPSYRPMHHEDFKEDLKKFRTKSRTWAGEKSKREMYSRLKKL
Put plainly: Inhibition of N-terminal His6-tagged human CDC25A (336 to 508 residues) expressed in Escherichia coli BL21(DE3) cells using OMFP as substrate by double reciprocal Lineweaver-Burk plot analysis. The gist of the method:
as §3

The test system of assay [9] is A-375. Put plainly: Induction of cell cycle arrest in human A375 cells assessed as decrease in accumulation at G0/G1 phase at 10 uM after 16 hrs by propidium iodide staining based flow cytometric method. It counts as functional. In outline:
as §2

For assay [10], the system named is A-375. Put plainly: Induction of cell cycle arrest in human A375 cells assessed as decrease in accumulation at G0/G1 phase at 10 uM after 8 hrs by propidium iodide staining based flow cytometric method. It counts as functional. In outline: as §2

Structures are written as SMILES. Active and inactive are the calls of the source. The calls are words filed in the database; no cut-off is given here.

As a reminder, the Ki is a measure of affinity in units of concentration, obtained from inhibition or displacement. The low end stands for a stronger hold on the target, the high end for a looser hold on the target.

Regarding `CCOC(=O)c1cccc(Nc2cc(OC)cc3ccccc23)c1`, the result in the assay with A2058 [1], in the assay with A2058 [2], in the assay with A2058 [3], with A2058 [7], in the assay with A-375 [9] and in the assay with A-375 [10] was Active. The Ki stood at 8.5 µM in assay [4] and 3 µM in assay [8]. Moreover, in the assay on A2058 [5], the result was inactive. Moreover, the inhibition result in [6] was “inactive”.
